The target in one test is KIN10 mutant 3 (Arabidopsis thaliana, UniProt Q38997, K63A/K69A/L73A/R65A/R66A). Nature of the test: MST binding of ATP to KIN10 mutant 3. Conditions: fig. S5. Summed up: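 KIN10 kinase-domain mutant 3 (K63A-R65A-R66A-K69A-L73A), N-His6, expressed in E. coli BL21(DE3), Ni-NTA purified. Protein labeled with NT647 via NHS coupling to lysines (30 min on ice), free dye removed by size exclusion into MST buffer (50 mM phosphate pH 7.4, 150 mM NaCl, MgCl2, 1 mM DTT, 0.05% Tween 20).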
Sequence of KIN10 mutant 3 (Q38997 19-271 K63A/R65A/R66A/K69A/L73A limits assumed): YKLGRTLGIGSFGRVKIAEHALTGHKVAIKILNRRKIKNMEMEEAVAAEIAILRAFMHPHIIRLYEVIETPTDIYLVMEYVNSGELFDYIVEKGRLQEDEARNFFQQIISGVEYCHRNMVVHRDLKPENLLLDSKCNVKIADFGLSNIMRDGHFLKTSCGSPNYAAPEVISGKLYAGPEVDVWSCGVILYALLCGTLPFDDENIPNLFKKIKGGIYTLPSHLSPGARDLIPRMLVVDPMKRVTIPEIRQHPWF

Test [1] addresses KIN10 mutant 1 (R23A-R32A-K34A) (Arabidopsis thaliana, UniProt Q38997, K34A/R23A/R32A). Nature of the test: MST binding of T6P to KIN10 mutant 1. Summed up: (§1)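 Alanine-substituted KIN10 kinase domain was made by overlap PCR and cloned into pET28a. It was expressed with an N-terminal His6 tag in E. coli BL21(DE3) and Ni-NTA purified. Protein was NT647-NHS labelled and desalted into phosphate buffer pH 7.4 with NaCl, DTT and Tween 20. 100 nM labelled protein was mixed with a T6P serial dilution, and MST was read at 25°C (40% MST, 80% LED power).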

In another test the target is KIN10 K63A-R66A-R141A (Arabidopsis thaliana, UniProt Q38997, K63A/R141A/R66A). Nature of the test: biochemical. The format is binding.
Sequence of KIN10 K63A-R66A-R141A (Q38997 19-271 K63A/R66A/R141A limits assumed): as the sequence (Q38997 19-271 K63A/R65A/R66A/K69A/L73A limits assumed) above, with A47R, A51K, A55L, R123A counted along it
Test [2] addresses plant α-catalytic subunit of SnRK1 (Arabidopsis thaliana, UniProt Q38997). Briefly: Inhibition of the SnRK1 α-catalytic subunit by sugar phosphates. It counts as biochemical. As to conditions: table S4.
For test [3], the target named is KIN10 mutant 2 (R52A-R53A-K54A-K56A) (Arabidopsis thaliana, UniProt Q38997, K54A/K56A/R52A/R53A). Briefly: MST binding of T6P to KIN10 mutant 2. Summed up: as §1
Sequence of KIN10 mutant 2 (R52A-R53A-K54A-K56A) (Q38997 19-271 R52A/R53A/K54A/K56A limits assumed): as the sequence (Q38997 19-271 K63A/R65A/R66A/K69A/L73A limits assumed) above, with R34A, R35A, K36A, K38A, A45K, A47R, A48R, A51K, A55L counted along it
Another test deals with KIN10 R141A (Arabidopsis thaliana, UniProt Q38997, R141A). Briefly: MST binding of T6P to KIN10 R141A. A digest of the protocol: (§2)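 N-terminal His6-tagged recombinant KIN10 was expressed in E. coli BL21(DE3), Ni-NTA purified, and NT647-labelled on lysines via NHS coupling. Free dye was removed by size exclusion into MST buffer (50 mM phosphate pH 7.4, 150 mM NaCl, 1 mM DTT, 0.05% Tween 20). 100 nM labelled protein was titrated with serially diluted T6P. Microscale thermophoresis was run at 25°C, 40% MST power and 80% LED power.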
Sequence of KIN10 R141A (Q38997 19-271 R141A limits assumed): as the sequence (Q38997 19-271 K63A/R65A/R66A/K69A/L73A limits assumed) above, with A45K, A47R, A48R, A51K, A55L, R123A counted along it

Another test concerns GRIK1-KIN10. As to conditions: MST; ref Zhai et al. ([9]); cited from earlier work.
Test [4] deals with T1, WT KIN10 (Arabidopsis thaliana, UniProt Q38997). Briefly: MST binding of T6P to WT KIN10 kinase domain.
T1 sequence (Q38997 19-271 limits assumed): as the sequence (Q38997 19-271 K63A/R65A/R66A/K69A/L73A limits assumed) above, with A45K, A47R, A48R, A51K, A55L counted along it
The target in the next test is KIN10 R66A (Arabidopsis thaliana, UniProt Q38997, R66A). Nature of the test: MST binding of T6P to KIN10 R66A. Summed up:
as §2

A further test concerns the target KIN10 mutant 1 (Arabidopsis thaliana, UniProt Q38997, K34A/R23A/R32A). Nature of the test: KIN10 kinase activity assay with SPS peptide, mutant 1. The format is biochemical. Conditions: 1 mM T6P, 200 ng KIN10 mutant 1 and 200 ng GRIK1.
Test [5] has as its target T1, WT KIN10. Briefly: KIN10 kinase activity assay with SPS peptide, WT KIN10. The format is biochemical.
For test [6], the target named is T2, KIN10 mutant 3 (K63A-R65A-R66A-K69A-L73A) (Arabidopsis thaliana, UniProt Q38997, K63A/K69A/L73A/R65A/R66A). Nature of the test: MST binding of T6P to KIN10 mutant 3.
T2 sequence (Q38997 19-271 K63A/R65A/R66A/K69A/L73A limits assumed): as the sequence (Q38997 19-271 K63A/R65A/R66A/K69A/L73A limits assumed) above
Another test has as its target KIN10 mutant 2 (Arabidopsis thaliana, UniProt Q38997, K54A/K56A/R52A/R53A). Briefly: KIN10 kinase activity assay with SPS peptide, mutant 2. The format is biochemical. Conditions: 1 mM T6P, 200 ng KIN10 mutant 2 and 200 ng GRIK1.
In a further test the target is KIN10 K63A (Arabidopsis thaliana, UniProt Q38997, K63A). Nature of the test: MST binding of T6P to KIN10 K63A. A digest of the protocol:
as §2

For test [7], the target named is T2, KIN10 mutant 3 (K63A-R65A-R66A-K69A-L73A). Nature of the test: KIN10 kinase activity assay with SPS peptide, mutant 3. The format is biochemical. As to conditions: 1 mM T6P, 50 nM KIN10 mutant 3 plus 50 nM GRIK1.

Data on 2 molecules can be found in PMC11100557 (Science Advances, 2024).

Sequence of KIN10 K63A (Q38997 19-271 K63A limits assumed): as the sequence (Q38997 19-271 K63A/R65A/R66A/K69A/L73A limits assumed) above, with A47R, A48R, A51K, A55L counted along it
Sequence of KIN10 mutant 1 (R23A-R32A-K34A) (Q38997 19-271 R23A/R32A/K34A limits assumed): as the sequence (Q38997 19-271 K63A/R65A/R66A/K69A/L73A limits assumed) above, with R5A, R14A, K16A, A45K, A47R, A48R, A51K, A55L counted along it
Sequence of plant α-catalytic subunit of SnRK1 (Q38997 19-271 limits assumed): as the sequence (Q38997 19-271 K63A/R65A/R66A/K69A/L73A limits assumed) above, with A45K, A47R, A48R, A51K, A55L counted along it
Sequence of KIN10 mutant 2 (Q38997 19-271 R52A/R53A/K54A/K56A limits assumed): as the sequence (Q38997 19-271 K63A/R65A/R66A/K69A/L73A limits assumed) above, with R34A, R35A, K36A, K38A, A45K, A47R, A48R, A51K, A55L counted along it
Sequence of KIN10 R66A (Q38997 19-271 R66A limits assumed): as the sequence (Q38997 19-271 K63A/R65A/R66A/K69A/L73A limits assumed) above, with A45K, A47R, A51K, A55L counted along it
Sequence of KIN10 mutant 1 (Q38997 19-271 R23A/R32A/K34A limits assumed): as the sequence (Q38997 19-271 K63A/R65A/R66A/K69A/L73A limits assumed) above, with R5A, R14A, K16A, A45K, A47R, A48R, A51K, A55L counted along it

On to `Nc1ncnc2c1ncn2[C@@H]1O[C@H](COP(=O)(O)OP(=O)(O)OP(=O)(O)O)[C@@H](O)[C@H]1O` [ATP, adenosine triphosphate], for which the “Kd for ATP, mutant 3 compared with WT KIN10” value at KIN10 mutant 3 is on record as “no change”.
Turning to `O=P(O)(O)OC[C@H]1O[C@H](O[C@H]2O[C@H](CO)[C@@H](O)[C@H](O)[C@H]2O)[C@H](O)[C@@H](O)[C@@H]1O` [T6P, trehalose 6-phosphate], the dissociation constant (Kd) in [1] came to 26 ± 6 µM; on KIN10 K63A-R66A-R141A (Kds determined by MST, KIN10 K63A-R66A-R141A, Table 2 series), 143 µM; in test [3], 34 ± 5 µM; at KIN10 R141A, 52 ± 7 µM; at WT KIN10 [4], 28 ± 4 µM; on KIN10 R66A it was 40 ± 5 µM. Also, the dissociation constant (Kd) came out at 165 ± 21 µM in test [6] and 47 ± 7 µM on KIN10 K63A. The “Kd by MST” value in test [1] (KIN10 mutant 1, Table 1 series) is listed as “no significant difference”; in test [3] (KIN10 mutant 2, Table 1 series), “no significant difference”. Moreover, the “increase in Kd versus WT” value at KIN10 K63A-R66A-R141A (triple mutant K63A-R66A-R141A versus WT) was “sevenfold”. Besides, the “inhibition of the plant α-catalytic subunit of SnRK1” value in test [2] was “specifically inhibited”. For the same molecule, the “reduction of affinity of GRIK1 for KIN10 on T6P binding” value in the test with GRIK1-KIN10 is listed as “threefold”. Moreover, the “activation of mutant 1 by GRIK1 in the presence of T6P” value at KIN10 mutant 1 is on record as “reduced”. This molecule also gave an IC50 against WT KIN10 [5] of 40 µM. Further, on WT KIN10 [5] (1 mM T6P, 50 nM KIN10, no GRIK1), the “change of basal activity of WT KIN10 on addition of T6P” value was “doubling”. Further, in test [6] (mutant 3 versus WT), the “reduction of affinity of T6P binding versus WT KIN10” value is recorded as “fivefold”. Further, the “activation of mutant 2 by GRIK1 in the presence of T6P” value on KIN10 mutant 2 was “reduced”. Moreover, on KIN10 K63A (span over the three single mutants K63A, R66A and R141A, versus WT), the “increase of Kd versus WT” value is given as 1.9- to 2.5 fold. In addition, the “reduction of mutant 3 activation by GRIK1 in the presence of T6P” value in test [7] is given as “no reduction”.

The term Kd denotes the concentration at which binding is half-saturated. A high value points to lower affinity. As a reminder, the IC50 is the concentration at which inhibition is half-maximal. The low end stands for greater potency in that assay, the high end for weaker potency in that assay.
